Measurements taken from ChEMBL document CHEMBL1150402, “Carbon-11 labeled indolylpropylamine analog as a new potential PET agent for imaging of the serotonin transporter” (Bioorg Med Chem, 2008).

Legend:
[1] = biological target: T1, Sodium-dependent serotonin transporter (Homo sapiens, UniProt P31645); assay: biochemical; assay type: cell-based, HEK293
[2] = biological target: Sodium-dependent noradrenaline transporter (Homo sapiens, UniProt P23975); assay: Displacement of [3H]nisoxetine from human NET expressed in HEK293 cells; assay type: cell-based
Sequence of Sodium-dependent noradrenaline transporter (P23975 whole entry): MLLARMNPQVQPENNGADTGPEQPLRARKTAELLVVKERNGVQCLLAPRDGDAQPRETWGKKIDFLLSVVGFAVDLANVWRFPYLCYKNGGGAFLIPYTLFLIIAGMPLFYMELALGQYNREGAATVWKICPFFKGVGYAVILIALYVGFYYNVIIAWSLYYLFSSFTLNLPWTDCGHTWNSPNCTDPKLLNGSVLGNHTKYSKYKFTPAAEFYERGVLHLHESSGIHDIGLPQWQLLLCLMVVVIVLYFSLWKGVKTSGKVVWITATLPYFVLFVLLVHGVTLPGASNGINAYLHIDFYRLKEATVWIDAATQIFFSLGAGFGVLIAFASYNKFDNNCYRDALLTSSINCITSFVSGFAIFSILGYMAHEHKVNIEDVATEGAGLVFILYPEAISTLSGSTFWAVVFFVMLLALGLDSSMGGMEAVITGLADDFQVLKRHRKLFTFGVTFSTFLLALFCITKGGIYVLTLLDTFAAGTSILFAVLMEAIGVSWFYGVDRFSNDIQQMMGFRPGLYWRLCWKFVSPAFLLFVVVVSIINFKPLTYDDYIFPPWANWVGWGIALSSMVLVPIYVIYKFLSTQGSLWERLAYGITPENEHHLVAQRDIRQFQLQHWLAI
Method in brief: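 Stably transfected HEK293 membrane preparation (50-80 ug protein/tube) in 50 mM Tris-HCl pH 7.4, 120 mM NaCl, 5 mM KCl. 0.5 nM radioligand with 6-12 test concentrations, 21 °C for 60 min. Nonspecific: 100 uM protriptyline. GF/B filtration, scintillation counting. Triplicates per experiment; IC50 by nonlinear fitting, converted to Ki.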

[3] = biological target: T1, Sodium-dependent serotonin transporter; assay: biochemical; assay type: cell-based, HEK293; remark: listed apart in the source
[4] = biological target: Sodium-dependent dopamine transporter (Homo sapiens, UniProt Q01959); assay: Displacement of [3H]WIN-35428 from human DAT expressed in HEK293 cells; assay type: cell-based
Sequence of Sodium-dependent dopamine transporter (Q01959 whole entry): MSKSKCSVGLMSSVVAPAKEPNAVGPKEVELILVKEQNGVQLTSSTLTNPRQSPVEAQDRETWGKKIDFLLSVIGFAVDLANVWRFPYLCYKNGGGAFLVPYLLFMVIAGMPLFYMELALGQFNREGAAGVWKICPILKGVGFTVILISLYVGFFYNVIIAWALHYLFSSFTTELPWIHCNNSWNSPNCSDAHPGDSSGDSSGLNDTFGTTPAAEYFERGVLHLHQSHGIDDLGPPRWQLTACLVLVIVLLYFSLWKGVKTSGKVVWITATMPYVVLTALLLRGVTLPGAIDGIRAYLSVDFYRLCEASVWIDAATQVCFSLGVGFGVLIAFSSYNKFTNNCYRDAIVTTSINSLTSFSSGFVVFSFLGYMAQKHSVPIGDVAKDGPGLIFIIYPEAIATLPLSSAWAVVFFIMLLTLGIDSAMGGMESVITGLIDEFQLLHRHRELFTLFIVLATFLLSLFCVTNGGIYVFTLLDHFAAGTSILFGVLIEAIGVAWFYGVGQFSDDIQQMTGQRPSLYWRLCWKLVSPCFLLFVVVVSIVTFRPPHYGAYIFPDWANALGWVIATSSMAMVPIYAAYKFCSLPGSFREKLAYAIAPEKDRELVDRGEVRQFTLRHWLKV
Method in brief: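 Stably transfected HEK293 membrane preparation (50-80 ug protein/tube) in 50 mM Tris-HCl pH 7.4, 100 mM NaCl. 0.5 nM radioligand with 6-12 test concentrations, on ice for 120 min. Nonspecific: 10 uM GBR12909. GF/B filtration, ice-cold Tris washes, scintillation counting. Triplicates per experiment; IC50 by iterative nonlinear fitting, converted to Ki.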

[5] = biological target: T2, 5-hydroxytryptamine receptor 1A (Rattus norvegicus, UniProt P19327); assay: Displacement of [3H]8-OH-DPAT from 5HT1A receptor in rat cortical membrane; assay type: cell membranes
T2 sequence (P19327 whole entry): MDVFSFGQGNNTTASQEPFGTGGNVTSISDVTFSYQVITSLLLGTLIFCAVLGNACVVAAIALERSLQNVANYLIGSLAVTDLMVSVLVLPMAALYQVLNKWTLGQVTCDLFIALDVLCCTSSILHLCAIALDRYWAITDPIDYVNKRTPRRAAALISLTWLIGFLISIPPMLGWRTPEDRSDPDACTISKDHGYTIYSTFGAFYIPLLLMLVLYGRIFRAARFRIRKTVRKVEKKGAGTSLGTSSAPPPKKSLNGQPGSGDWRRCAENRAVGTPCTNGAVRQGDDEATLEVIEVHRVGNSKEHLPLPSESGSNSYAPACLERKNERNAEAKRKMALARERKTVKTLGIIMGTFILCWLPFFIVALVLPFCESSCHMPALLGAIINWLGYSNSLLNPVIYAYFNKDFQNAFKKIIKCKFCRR
Method in brief: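 Cortex from female SPRD rats (~200 g), homogenized and washed in 50 mM Tris-HCl pH 7.4. Membranes in 50 mM Tris-HCl pH 7.4, 4 mM CaCl2, 0.1% ascorbic acid with 0.3 nM radioligand and 6-12 test concentrations, 21 °C for 60 min. Nonspecific: 10 uM serotonin. GF/B filtration, scintillation counting.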

T1 sequence (P31645 whole entry): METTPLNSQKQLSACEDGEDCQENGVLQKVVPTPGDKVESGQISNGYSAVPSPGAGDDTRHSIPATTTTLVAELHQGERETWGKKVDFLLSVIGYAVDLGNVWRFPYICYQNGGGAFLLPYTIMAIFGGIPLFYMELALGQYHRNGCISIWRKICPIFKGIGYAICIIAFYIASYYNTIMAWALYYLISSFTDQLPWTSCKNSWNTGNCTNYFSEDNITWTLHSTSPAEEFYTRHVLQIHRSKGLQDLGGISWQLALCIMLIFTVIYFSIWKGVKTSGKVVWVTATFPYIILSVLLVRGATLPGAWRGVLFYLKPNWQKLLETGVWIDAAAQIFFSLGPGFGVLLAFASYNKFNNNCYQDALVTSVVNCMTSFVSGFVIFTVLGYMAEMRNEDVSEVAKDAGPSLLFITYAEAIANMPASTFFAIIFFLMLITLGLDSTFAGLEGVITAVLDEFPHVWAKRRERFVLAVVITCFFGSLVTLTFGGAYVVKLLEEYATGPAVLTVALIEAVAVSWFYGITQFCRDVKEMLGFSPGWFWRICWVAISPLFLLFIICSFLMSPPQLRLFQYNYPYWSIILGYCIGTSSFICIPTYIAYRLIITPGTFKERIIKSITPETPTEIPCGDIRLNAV

SMILES | Ki [1] [nM] | Ki [2] [nM] | Ki [3] [nM] | Ki [4] [nM] | Ki [5] [nM]
[11CH3]Oc1ccc2c(c1)CCN(CCCc1c[nH]c3ccc(F)cc13)C2 | 25.3 | 1680 | 4.11 | 2490 | 54
[11CH3]Oc1cccc2c1CCN(CCCc1c[nH]c3ccc(Br)cc13)C2 | 2980 | 6600 | 1910 | 3490 | 1990
[11CH3]Oc1ccc2c(c1)CCN(CCCc1c[nH]c3ccc(Br)cc13)C2 | 13.3 | 2770 | 11.4 | 1030 | 50
[11CH3]Oc1cccc2c1CCN(CCCc1c[nH]c3ccc(I)cc13)C2 | 2660 | 1810 | 213 | 1160 | 1120
[11CH3]Oc1cccc2c1CCN(CCCc1c[nH]c3ccc(F)cc13)C2 | 44.7 | 2880 | 6.46 | 1480 | 164
[11CH3]Oc1ccc2c(c1)CCN(CCCc1c[nH]c3ccc(I)cc13)C2 | 1110 | 712 | 374 | 3650 | 685
CNC(C)Cc1ccc2c(c1)OCO2 (configuration not stated) [MIDOMAFETAMINE] | 2.03 | – | 0.73 | – | –
